Here are results for 16 molecules from ChEMBL document CHEMBL1629531, “Hydroxycoumarin derivatives: novel and potent α-glucosidase inhibitors” (J Med Chem, 2010).

The source made the active and inactive calls. The rule behind the calls is not given here. Some results are limits rather than exact numbers.

The nature of assay [1]: Inhibition of alpha-glucosidase using para-nitrophenyl substrate.
Assay [2] can be described thus: Inhibition of Aspergillus oryzae Beta-galactosidase. Put shortly:
(§1)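 β-Galactosidase from Aspergillus oryzae (9.4 unit/mg solid) assayed by a modified literature method. Values are means of ≥3 determinations. NA means <20% inhibition at 400 μM. Maximum inhibition recorded at the top concentration tested (400 or 200 μM).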

Assay [3] can be described thus: Inhibition of Aspergillus oryzae Beta-galactosidase at 400 uM. In short, it runs like this: as §1
The nature of assay [4]: Inhibition of beta-glucosidase using salicin substrate. In short, it runs like this: (§2)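 β-Glucosidase added to 1 mL mix of inhibitor, 5.0 mM salicin, 0.1 M NaAc-HAc pH 5.0, then reacted 10 min at 40 °C. Stopped with DNS reagent and developed 5 min in boiling water. Reducing sugar read at 540 nm against a glucose standard. Triplicates at five concentrations bracketing an estimated IC50. Maximum inhibition recorded at the top concentration tested (400 or 200 μM).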

Assay [5] in a line: Inhibition of alpha-glucosidase at 200 uM using para-nitrophenyl substrate.
A short description of assay [6]: Effect on secondary structure of alpha-glucosidase assessed as alpha-helix content at 0.5 uM bt circular dichroism method. Put shortly: (§3)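 Yeast α-glucosidase secondary structure measured by far-UV CD (186-240 nm), protein 0.53-0.66 mg/mL, 0.1 cm quartz cuvette, 5 accumulations per spectrum. Spectra recorded after exposure to inhibitor and compared with enzyme alone. α-helix, β-sheet, β-turn and random fractions estimated by secondary-structure deconvolution.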

The nature of assay [7]: Effect on secondary structure of alpha-glucosidase assessed as alpha-helix content at 0.3 uM at circular dichroism method. In short, it runs like this: as §3
In general terms: Circular dichroism is the unequal absorption of left and right circularly polarised light.

Assay [8] can be described thus: Effect on secondary structure of alpha-glucosidase assessed as beta-sheet content at 0.5 uM at circular dichroism method. Put shortly: as §3
Assay [9] is described as follows: Effect on secondary structure of alpha-glucosidase assessed as beta-sheet content at 0.3 uM at circular dichroism method. Put shortly: as §3
A short description of assay [10]: Effect on secondary structure of alpha-glucosidase assessed as beta-turn content at 0.5 uM at circular dichroism method. In short, it runs like this:
as §3

The nature of assay [11]: Effect on secondary structure of alpha-glucosidase assessed as beta-turn content at 0.3 uM at circular dichroism method. Put shortly:
as §3

The nature of assay [12]: Effect on secondary structure of alpha-glucosidase assessed as random content at 0.5 uM at circular dichroism method. In short, it runs like this: as §3
The nature of assay [13]: Effect on secondary structure of alpha-glucosidase assessed as random content at 0.3 uM at circular dichroism method. In short, it runs like this: as §3
The nature of assay [14]: Inhibition of beta-glucosidase at 400 uM using salicin substrate. Put shortly:
as §2

A short description of assay [15]: Inhibition of beta-glucosidase at 200 uM using salicin substrate. Put shortly:
as §2

A short description of assay [16]: Inhibition of Aspergillus oryzae Beta-galactosidase at 200 uM. Put shortly: as §1
A short description of assay [17]: Inhibition of alpha-glucosidase using para-nitrophenyl substrate by dose responsive study.
The nature of assay [18]: Inhibition of alpha-glucosidase compound administered simultaneously with para-nitrophenyl substrate. In short, it runs like this:
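Yeast α-glucosidase assay with PNP glycoside substrate, inhibitor and substrate added together with no preincubation.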

A short description of assay [19]: Slow binding inhibition of alpha-glucosidase compound administered 1 hr at 37 degC before initiation of enzyme reaction using para-nitrophenyl substrate. In short, it runs like this:
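Yeast α-glucosidase preincubated with inhibitor at 37 °C for 1 h before the reaction is started with PNP glycoside substrate.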

Assay [20] is described as follows: Noncompetitive inhibition of alpha-glucosidase by Lineweaver-Burk plot. Put shortly:
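Yeast α-glucosidase (50 μL, 10 U/mL) preincubated with inhibitor at 37 °C for 1 h, then PNP glycoside substrate added at varying concentrations. Rate of PNP hydrolysis read at several inhibitor concentrations. Mode assigned from Lineweaver-Burk (1/rate vs 1/[substrate]) double-reciprocal plots. Ki taken from Dixon plot and averaged over the inhibitor concentrations.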

Usually IC50 stands for the concentration needed to halve the response being measured. Broadly, the inhibition is the drop in the measured response relative to a control, in per cent. As usually defined, the Ki is a dissociation constant, usually derived from enzyme kinetics or from competition with a known ligand. Read a high Ki as lower affinity.

Turning to `Cc1cc(=O)oc2cc(O)cc(O)c12` [5,7-DIHYDROXY-4-METHYLCOUMARIN], the half-inhibitory concentration (IC50) in [1] is 64.6 µM; in assay [2] (read-out: IC50), more than 200 µM; in assay [4] (read-out: IC50), 45.4 µM. In [3], this molecule came in with an inhibition of 53.9%.
As to `O=c1ccc2cc(O)ccc2o1`, the inhibition in assay [5] was less than 20%.
`Cc1cc(=O)oc2cc(O)ccc12` [HYMECROMONE]: in assay [1], the half-inhibitory concentration (IC50) came out at 56.2 µM.
In [1], `OC[C@H]1NC[C@H](O)[C@@H](O)[C@@H]1O` [DUVOGLUSTAT] yielded an IC50 of 35.5 µM.
As for `Cc1ccc2oc(=O)cc(O)c2c1`, the inhibition in assay [5] was less than 20%.
Take `O=c1ccc2cc(O)c(O)cc2o1`: in [5], the inhibition is less than 20%.
In assay [1], `COc1ccc2c(OC)cc(=O)oc2c1` returned an IC50 of more than 100 µM.
On to `O=c1cc(O)c2ccc(O)cc2o1`, for which the results for the concentration for half-maximal inhibition (IC50) in assay [1], in assay [2] and in [4] (read-out: IC50) were 38.9 µM, “Not Active” and more than 400 µM, respectively. Further, the inhibition was found to be 0% in assay [3] and 36.7% in assay [14]. Also, the Activity was found to be 37.1% in assay [6]; 47.1% in assay [7]; 7.4% in assay [8]; 5.3% in assay [9]; 21.4% in assay [10]; 18% in assay [11]. For the same molecule, the Activity is 34.1% in [12] and 29.4% in [13].
In assay [1], `Cc1cc(=O)oc2cc(O)c(O)cc12` [4-METHYLESCULETIN] registered a half-inhibitory concentration (IC50) of 94.2 µM.
`COc1ccc2c(OC)cc(=O)oc2c1C` returned an inhibition in assay [5] of less than 20%.
Consider `Cc1c(O)ccc2c(O)cc(=O)oc12`, for which the IC50 is 50.5 µM in assay [1], “Not Active” in [2] and 87.6 µM in [4] (read-out: IC50). The inhibition in assay [3] is 0%.
Consider `O=c1oc2ccccc2cc1O` [3-HYDROXYCOUMARIN], for which the results for the IC50 in [1], in assay [2] and in [4] were 35.3 µM, “Not Active” and “Not Active”, respectively. For the same molecule, the inhibition in assay [3] turned out to be 0%.
Turning to `O=c1oc2cc(O)ccc2c(O)c1-c1c(O)ccc(O)c1-c1c(O)c2ccc(O)cc2oc1=O`, the IC50 in [1] is 0.86 µM; in [2] (read-out: IC50) it was more than 200 µM; in [18], 88.4 µM; in [4] (read-out: IC50), more than 200 µM. In addition, the figures for the inhibition in [15], in assay [16] and in assay [17] were 23%, 2% and “Dose-dependent effect”, respectively. Besides, the inhibition result in assay [19] is “Active”. Moreover, in [20], the inhibition constant Ki is 0.587 µM. In addition, the Activity in assay [6] turned out to be 32.7%; in assay [7], 33.4%; in assay [8] it was 30%; in [9] it was 23.8%; in [10] it was 9.2%; in assay [11] it was 13.4%. Besides, the Activity is 28.1% in [12] and 29.4% in [13].
In turn, `O=c1c(-c2ccc(O)cc2)coc2cc(O)cc(O)c12` [GENISTEIN] displayed an IC50 in [1] of 12.4 µM.
Same read-out and setting: then `Cc1cc(=O)oc2c(O)c(O)ccc12` [4-METHYLDAPHNETIN], with 52.7 µM.
For `COc1ccc2c(O)cc(=O)oc2c1`, the 50% inhibitory concentration (IC50) in assay [1] came to 96.1 µM.
